The data set in a line: Toxicity liver stage against HepG2, at 10uM. It is filed as cell-based. Set-up: test concentration 10 uM, cell line HepG2-A16-CD81EGFP. To be noted: human, HepG2-A16-CD81EGFP cells; read-out: INHIBITION
The essentials: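 Uninfected HepG2-A16-CD81EGFP cells, 3 × 10^3 per well, 1536-well, plated on prespotted compound at 10 μM final, parasite-free screening media added to match infected plates; puromycin 10 μM positive, DMSO 0.5% negative; run in parallel with 48 h PbLuc assay at 37 °C, 5% CO2; viability by CellTiter-Glo luminescence, normalized to controls.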

Regarding `O=C(c1n[nH]cc1Br)N1CCOCC1`, the cytotoxicity at 10 µM was 5.31%.

Consider `O=C(Cc1ccccn1)N1CCC2(CC1)CN(c1ccccn1)CCO2`, for which the cytotoxicity at 10 µM was found to be 8.85%.

`CC(C)(C)NC(=O)CN1CCN(C(=O)Nc2ccc(F)cc2F)CC1`: the cytotoxicity at 10 µM is -23.2%.

As for `CC(=O)N1CCC(C(=O)N2CCC(=Cc3cccc(F)c3)CC2)CC1`, the cytotoxicity at 10 µM amounted to 3.5%.

Take `Cn1cc(CN2CCCN(C(=O)c3cc[nH]n3)CC2)cn1`: the cytotoxicity at 10 µM is -8.72%.

For `NC(=O)C1CCN(C(=O)CCSCc2ccccc2)CC1`, the cytotoxicity at 10 µM turned out to be 4.22%.

`CC1c2cc(F)ccc2CCN1C(=O)c1[nH]c(=O)[nH]c(=O)c1N` (configuration not stated): the cytotoxicity at 10 µM was 7.78%.

In the case of `CC(C)(C)Nc1nc(-c2cccnc2)c(-c2ccnc(NCCO)n2)s1`, the cytotoxicity at 10 µM was -5.64%.

Regarding `O=C(O)c1ccc(CC2CCN(Cc3ccc(-c4cc[nH]n4)o3)C2)cc1` (configuration not stated), the cytotoxicity at 10 µM is 6.37%.

As for `O=C(c1ccsc1)N1CCc2c(COCc3ccncc3)cncc2C1`, the cytotoxicity at 10 µM was -1.48%.

Regarding `CN(C)C(=O)c1cnc(-c2ccc3c(c2)OCO3)s1`, the cytotoxicity at 10 µM turned out to be 5.29%.

`O=C1CCC(c2ccccc2)=NN1CN1CCCCCC1`: the cytotoxicity at 10 µM is -86.3%.

Regarding `Cc1cc(CN2CCN(CC(=O)NC3(C#N)CCCCC3)CC2)on1`, the cytotoxicity at 10 µM is 5.83%.

In the case of `COc1cc(NC(=O)c2ccc(CN3CC[C@H](O)C3)cc2)cc(OC)c1`, the cytotoxicity at 10 µM turned out to be 10.5%.

`Cn1cnc(S(=O)(=O)N2CC3(CCN(CC4CC4)C3)C2)c1`: the cytotoxicity at 10 µM is -99.2%.

On to `CCN(CC)c1nc2sc(C(=O)NCC(=O)OC)cc2s1`, for which the cytotoxicity at 10 µM was 1.05%.

Turning to `Cc1nn(C)c(N2CCOCC2)c1CNCc1ccc(CO)c(F)c1`, the cytotoxicity at 10 µM is -14.5%.

For the molecule `CC(C)N(C)C(=O)C1CSCN1S(=O)(=O)c1cccs1` (configuration not stated), the cytotoxicity at 10 µM is -5.96%.

As for `Cc1csc(CCNC(=O)N2CCC(n3cccc3)CC2)n1`, the cytotoxicity at 10 µM stood at 3.98%.

For the molecule `Cc1cccc(CNC(Cc2ccsc2)c2nc(C)c(C)s2)n1` (configuration not stated), the cytotoxicity at 10 µM was -0.52%.

In the case of `CC(C)c1nn(C)c(N2CCOCC2)c1CN[C@H](C)CO`, the cytotoxicity at 10 µM is -7.67%.

For the molecule `O=C(Cc1ccsc1)NC1CCc2c(ccc(=O)n2CC2CC2)C1` (configuration not stated), the cytotoxicity at 10 µM is 8.88%.

In the case of `CCn1ncnc1C(C)NC(=O)C1CCN(Cc2ccco2)CC1` (configuration not stated), the cytotoxicity at 10 µM was -133%.

In the case of `CN(C)C(=O)CCCNc1ncc2c(n1)CCN2c1ccccc1`, the cytotoxicity at 10 µM is 2.29%.

Consider `Cc1cc(NC(=O)Cc2ccc3c(c2)OCO3)n(C)n1`, for which the cytotoxicity at 10 µM was found to be 10.1%.

In the case of `O=C1OCCN1CCNCC1(O)CCCN(CCC2CCCCC2)C1=O` (configuration not stated), the cytotoxicity at 10 µM is -0.615%.

In the case of `CCOc1ccccc1-c1noc(CN2CCCC(O)C2)n1` (configuration not stated), the cytotoxicity at 10 µM was -3.85%.

For the molecule `COC(=O)[C@@H](NC(=O)c1coc(COc2cccc(F)c2)n1)C(C)C`, the cytotoxicity at 10 µM was -142%.

Regarding `Cc1cnc(C(=O)N2C[C@@H]3[C@@H](C2)OCC(=O)N3CC2CCCC2)cn1`, the cytotoxicity at 10 µM was -3.78%.

For `CCc1nnc(C(C)N2CCN(CCC(C)(C)C)CC2)o1` (configuration not stated), the cytotoxicity at 10 µM is 6.61%.

As to `Cc1nc(CN2CCO[C@@H]3CN(C(=O)CC4CC4)CC[C@@H]3C2)cs1`, the cytotoxicity at 10 µM was determined as 3.79%.

`Cc1nc(CN2CCN(C(=O)c3sccc3C)CC2)cs1`: the cytotoxicity at 10 µM came out at 0.96%.

As to `CC(C)S(=O)(=O)NCC1CCCN(C(=O)c2ccc(Cl)cc2)C1` (configuration not stated), the cytotoxicity at 10 µM is -3.44%.

For `CS(=O)(=O)N1CCOCC2(CCN(C(=O)c3ccco3)CC2)C1`, the cytotoxicity at 10 µM worked out at 4.29%.

Consider `Cc1oc(-c2ccco2)nc1CC(=O)N1CCC(CCO)C1` (configuration not stated), for which the cytotoxicity at 10 µM was -2.02%.

For the molecule `Clc1ccc(OCCNC2(c3ccc(Br)cc3)CCOCC2)cc1`, the cytotoxicity at 10 µM came out at 2.67%.

Regarding `O=C(c1ccc(F)cc1)N1CCOC(c2nc(-c3ncccn3)no2)C1` (configuration not stated), the cytotoxicity at 10 µM is -12.4%.

As for `N#Cc1ccnc(N2CCC(NCCN3CCCC3)CC2)c1`, the cytotoxicity at 10 µM is -53%.

As to `COc1ccc(CC2CN(C3CCSCC3)CCO2)cc1` (configuration not stated), the cytotoxicity at 10 µM turned out to be 4.49%.

Regarding `CS(=O)(=O)NCCCN1CCCC1c1cccc(Br)c1` (configuration not stated), the cytotoxicity at 10 µM is -2.51%.

Take `CCN1CCn2c(C)cnc2C12CCN(C(=O)NCC(C)C)CC2`: the cytotoxicity at 10 µM was -1.07%.

For the molecule `COc1ccccc1C(C)(C)NC(=O)NCCC(=O)NC1CCCC1`, the cytotoxicity at 10 µM turned out to be 8.42%.

In the case of `Cc1ccc(N2CC3(COCCN(Cc4ccccn4)C3)OCC2=O)s1` (configuration not stated), the cytotoxicity at 10 µM was -3.49%.

As for `Cc1ccccc1C(NC(=O)Cn1cc(C2CC2)nn1)C1CC1` (configuration not stated), the cytotoxicity at 10 µM was -1.03%.

For `COc1ccc(NC(C)C(=O)N2CCCC2)cn1` (configuration not stated), the cytotoxicity at 10 µM was -4.96%.

Consider `Cn1cc(CNC(=O)c2cc3c(s2)CCCCC3)cn1`, for which the cytotoxicity at 10 µM was -12%.

As to `CN(CCNS(C)(=O)=O)CC(c1cccs1)N1CCOCC1` (configuration not stated), the cytotoxicity at 10 µM is -3.43%.

`CC(=O)N(Cc1ncc(C)o1)C1CCN(Cc2ccncc2Cl)C1` (configuration not stated): the cytotoxicity at 10 µM came out at 3.68%.

Consider `CN(C)C(=O)CS(=O)(=O)Cc1cc(Cl)c2c(c1)OCO2`, for which the cytotoxicity at 10 µM is -6.24%.

Take `O=C([C@H]1CCCO1)N1CCc2ncnc(NC3CC3)c2CC1`: the cytotoxicity at 10 µM was -12.6%.

Consider `CN(C)C(=O)CNC(=O)c1nc(C2CC2)n(-c2ccccc2Cl)n1`, for which the cytotoxicity at 10 µM was -2.03%.

For the molecule `O=C(C1CCC1)N1CCC2(CC1)CNCCO2`, the cytotoxicity at 10 µM was -4.29%.

Turning to `CNc1cc(C2CCCN2C(=O)CCc2cnn(C)c2C)ccn1` (configuration not stated), the cytotoxicity at 10 µM came out at 5.98%.

For `COc1ccc(C2OC(COc3ccc(C)cc3)=NN2C(C)=O)cc1` (configuration not stated), the cytotoxicity at 10 µM was -6.19%.

As for `NC(=O)c1ccc(NC2CCOC3(CCCC3)C2)nn1` (configuration not stated), the cytotoxicity at 10 µM was -3.13%.

For `CC(C)CC(=O)N1CCc2nc(N3CCOCC3)nc(NC(C)C)c2C1`, the cytotoxicity at 10 µM was 2.86%.

As for `CCCn1cnnc1CNC(=O)C1COc2c(cccc2OC)C1` (configuration not stated), the cytotoxicity at 10 µM was -1.26%.

In the case of `COCCO[C@H]1CCN(C(=O)c2ccno2)[C@H]1Cc1cnn(C)c1`, the cytotoxicity at 10 µM was -5.45%.

Regarding `CN(C)C(=O)c1cccc(C[S+]([O-])CC(=O)NC2CCCC2)c1` (configuration not stated), the cytotoxicity at 10 µM is 5.79%.

Take `Cc1cnc(CCNC(=O)C2CN(C(=O)Cc3ccc(F)cc3)C2)s1`: the cytotoxicity at 10 µM came out at 0.82%.

As to `Cc1nn(C(C)C)c2cn(CC(=O)NC3CCSCC3)nc12`, the cytotoxicity at 10 µM was -2.72%.

As for `NC(=O)CCCNC(=O)CCc1cc(Br)cs1`, the cytotoxicity at 10 µM turned out to be 4.11%.

Regarding `CC(=O)c1c(C)nn(CC(=O)N2CCCC2c2ccc(C(N)=O)s2)c1C` (configuration not stated), the cytotoxicity at 10 µM stood at 1.16%.

As for `COCCn1nc(C(=O)N2CCCC2c2cccc(F)c2)ccc1=O` (configuration not stated), the cytotoxicity at 10 µM was -5.5%.

As for `Cc1ccc(-c2nnc(CN3CC(n4cc(C)cn4)C3)o2)cc1`, the cytotoxicity at 10 µM was 2.48%.

For the molecule `CCC1=NC(SCC(=O)c2ccc(OC)cc2)c2cc(CC)sc2N1` (configuration not stated), the cytotoxicity at 10 µM came to 9.4%.

On to `O=C(NCc1ccc2c(c1)CCCO2)C1CNCCO1` (configuration not stated), for which the cytotoxicity at 10 µM was -7.49%.

Take `Cc1nc2sccn2c1C(=O)N1CCc2[nH]cnc2C1`: the cytotoxicity at 10 µM is -6.11%.

On to `c1ccc(CCN2CCCC(c3ccnc4nccn34)C2)cc1` (configuration not stated), for which the cytotoxicity at 10 µM stood at 4.22%.

For `O=C(N1CCCCC1)N1CCN(CC(O)c2ccc(F)cc2)CC1` (configuration not stated), the cytotoxicity at 10 µM is -8.85%.

Consider `N#Cc1cccc(OCCN2CCn3c(nnc3C3CC3)C2)c1`, for which the cytotoxicity at 10 µM is -7%.

Take `CCS(=O)(=O)N1CCC2(CC1)CC[C@@]1(C(=O)NC)CN(C(C)=O)C[C@@H]21`: the cytotoxicity at 10 µM was found to be 6.1%.

In the case of `Cc1nc(CCNC(=O)NCC(c2ccco2)N(C)C)cs1` (configuration not stated), the cytotoxicity at 10 µM stood at 7.26%.

Regarding `Cc1nn(C)c(N(C)C)c1CNCCCN(C)S(C)(=O)=O`, the cytotoxicity at 10 µM is -4.07%.

With `CC(C)NC(=O)N[C@H]1C[C@@H](c2nc(-c3ccc(F)cc3)no2)N(C)C1`, the cytotoxicity at 10 µM is -7.97%.

Turning to `c1nc2c(c(N3CCOCC3)n1)CCNCC2`, the cytotoxicity at 10 µM was -2.36%.

As to `CC(Cn1cccn1)NS(=O)(=O)Cc1ccc(F)cc1` (configuration not stated), the cytotoxicity at 10 µM amounted to 7.28%.

With `Cc1ccc(Cl)c(C)c1NC(=O)N1CCCN(Cc2ccccn2)CC1`, the cytotoxicity at 10 µM was 0.617%.

For `COc1cc2nc3n(c(=O)c2cc1OC)CCN(C(C)=O)CC3`, the cytotoxicity at 10 µM is -2.65%.

As for `CN1CCCC1c1nccnc1-c1ccc(C(=O)O)cc1` (configuration not stated), the cytotoxicity at 10 µM was 11%.

Turning to `N#Cc1cccc(SCCS(N)(=O)=O)c1`, the cytotoxicity at 10 µM is -2.53%.

In the case of `Cc1c(NC(=O)C(C)N(C)C)c(=O)n(-c2ccccc2)n1C` (configuration not stated), the cytotoxicity at 10 µM was determined as 1.11%.

As to `Cc1ccc(CNC(=O)CNCC2CCN(CCO)CC2)s1`, the cytotoxicity at 10 µM was determined as 6.89%.

For `Cc1cccc(CN2CCc3ncnc(NC4CCC4)c3CC2)n1`, the cytotoxicity at 10 µM was -152%.

Consider `CN(C)Cc1ccnc(C2CCCN2Cc2ccc(F)cn2)n1` (configuration not stated), for which the cytotoxicity at 10 µM was -17.7%.

In the case of `Cc1cccc(N2CCC3(CCN(C(=O)c4cccnc4)CC3)C2)n1`, the cytotoxicity at 10 µM was -0.482%.

With `CSCc1nc(CCNC(=O)C2CCCN(C(C)=O)C2)cs1` (configuration not stated), the cytotoxicity at 10 µM is -4.84%.

On to `COc1ccc(CNC2CCN(c3ccccc3)C2)cc1O` (configuration not stated), for which the cytotoxicity at 10 µM stood at 8.63%.

`CCCc1nnc(NC2CCN(C3CCOCC3)CC2)o1`: the cytotoxicity at 10 µM is -4.92%.

Regarding `Cc1cc(C)n(CC2CCCN2CCC(=O)Nc2cc(C)on2)n1` (configuration not stated), the cytotoxicity at 10 µM is 1.44%.

With `COCCc1noc(CN2CCc3nn(C(C)C)c(=O)cc3C2)n1`, the cytotoxicity at 10 µM was -14.9%.

For the molecule `O[C@@H]1CN(c2nc3ccccc3s2)CC[C@H]1c1ccc2c(c1)OCO2`, the cytotoxicity at 10 µM came to 52.7%.

Regarding `O=C(c1ccc(N2CCCCCC2)nn1)N1CCc2ccccc21`, the cytotoxicity at 10 µM was -8.04%.

Take `[O-][S+](CCN1CCc2[nH]nc(C(F)(F)F)c2C1)c1ccccc1` (configuration not stated): the cytotoxicity at 10 µM is -9.92%.

On to `CC(C)OCCN1CCN(C(=O)c2cccc(CC#N)c2)CC1`, for which the cytotoxicity at 10 µM was 0.119%.

Take `CNC(=O)C1CCN(c2cc(C3CCNCC3)nc(C)n2)C1` (configuration not stated): the cytotoxicity at 10 µM is -6.43%.

For the molecule `Cc1cc(C2CCN(S(=O)(=O)c3cn(C)cn3)CC2)ccn1`, the cytotoxicity at 10 µM was -32.6%.

The values are drawn from ChEMBL document CHEMBL4513216, “Probing the Open Global Health Chemical Diversity Library for Multistage-Active Starting Points for Next-Generation Antimalarials” (ACS Infect Dis, 2020).
